This is a sample that favours compounds with a hit; in the whole collection about 3.6% have one here.
UCH37 DUB inh – inhibitors of human deubiquitinating enzyme UCH37. purified proteasome/UCH37, Ub-AMC cleavage fluorescence. inhibition, % (no concentration beside the values). Q9Y5K5. actives 0.33% (n = 330,000);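 active means mean inhibition over replicate wells above about 20%, limit read from the data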;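 further: 0% = compound-free wells with enzyme and 100% = wells lacking proteasome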
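Signal – fluorescence, ex 355 nm, em 460 nm · System – Proteasome-bound UCH37 · Input – 0.15 nM proteasome as dispensed · Timing – 30 min preincubation with enzyme, 25 min cleavage at room temperature · Read-out basis – percent inhibition of cleavage signal versus uninhibited and no-proteasome wells · Medium – Tris-HCl pH 7.4 with ATP-MgCl2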
ATG4B inh – ATG4B (human) cysteine protease inhibition; Q9Y4P1; ATG4B cleavage of LC3-PLA2, NBD-HPC fluorescence, 1 h; inhibition, % at 8.33 µM; actives 0.51% (n = 340,000); AID 504462; in the data active means inhibition above about 40%
NR3A LBD binder – modulators (binders) of human NR3A ligand-binding domain; NR3A LBD differential scanning fluorimetry, Tm shift; 0% = protein alone, 100% = glycine-bound protein; Tm shift relative to glycine control, % at 25 µM; AID 1259313; actives 2.5% (n = 340,000);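 active means melting temperature shift of at least 10% of the positive control shift, at one fixed dose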
NadD block – inhibitors of Staphylococcus aureus NadD. purified NadD enzyme, colorimetric absorbance read-out. actives 0.78% (n = 360,000). inhibition, % at 20 µM. AID 602399; in the data active means inhibition above about 26%
SENP1 inh – SENP1 (human) catalytic domain inhibition | Q9P0U3 | recombinant SENP1 catalytic domain, CyPet-SUMO1-YPet FRET cleavage | actives 0.21% (n = 360,000) | inhibition, % at 10 µM | AID 624204;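 active means inhibition at least 30% at 10 µM, raw YFP signal under a set limit, fluorescence ratio 0.5 to 1.5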;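 further: 0% = enzyme with DMSO and 100% = no enzyme wells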
Target sequence (Q9P0U3 419-644 limits assumed): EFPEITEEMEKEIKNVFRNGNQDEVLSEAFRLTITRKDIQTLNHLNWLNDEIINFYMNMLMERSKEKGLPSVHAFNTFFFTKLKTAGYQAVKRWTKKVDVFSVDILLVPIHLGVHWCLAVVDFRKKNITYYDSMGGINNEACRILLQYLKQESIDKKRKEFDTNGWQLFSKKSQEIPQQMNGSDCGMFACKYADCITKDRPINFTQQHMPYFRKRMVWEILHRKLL
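system = hSENP1 catalytic domain, recombinant | reagent = SFCypet-SUMO1-SFYpet substrate at 25 nM | doses = one dose per compound, 10 µM, 0.5% DMSO | incubation = enzyme reaction for 50 min at room temperature, dark | measured by = FRET, CFP and YFP emission | controls = no-enzyme low, enzyme-DMSO high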
* = called active by the depositor; / = no result given.

SMILES | UCH37 DUB inh | ATG4B inh | NR3A LBD binder | NadD block | SENP1 inh
Cc1oc2ccc(O)cc2c1C(=O)c1ccccc1 | 3 | -4 | 0 | -7 | -1
O=[N+]([O-])c1ccccc1/C=C/C=N/n1c(-c2ccco2)n[nH]c1=S | / | -4 | 0 | 7 | 4
CN1CCN(S(=O)(=O)c2ccc(NC(=O)c3ccccc3Cl)cc2)CC1 | / | 2 | -1 | -5 | 0
CSc1nsc2nc(=O)c(/C=C3\C(C)=Nc4ccc(C)cc43)c(N)n12 | 4 | 9 | 21* | 4 | -74
COc1ccc(-c2csc(NC(=S)NC(=O)/C=C/c3ccco3)n2)cc1Br | / | 10 | 21* | 29 | -2
C/C(=N\NC(=O)c1c[nH]c2ccccc12)c1ccc(C)s1 | / | 1 | 15* | -2 | 3
Cc1cc(C(=O)NN=Cc2cccc([N+](=O)[O-])c2O)n[nH]1 | 5 | / | / | / | /
O=C(Nc1nc2ccc(F)cc2s1)c1cccs1 | -18 | -5 | 16* | -3 | 0
COc1ccc(OC)c(/C=C(\NC(=O)c2ccccc2)C(=O)NN=Cc2ccc(C)s2)c1 | -32 | / | / | / | /
O=C(Nc1cccc(NC(=O)c2ncn[nH]2)c1)c1cccc(Cl)c1 | 3 | -1 | 12* | 1 | 2
C/C(=N\N=C\c1ccccc1F)c1nnn(-c2nonc2N)c1C | / | -7 | 25* | 2 | 1
COC(=O)CCCCC(=O)C1C(=O)CC(C)(C)C(C(=O)OC)C1=O (stereo not given) | 5 | 1 | 12* | 0 | 0
CC(=O)n1c2c(c3ccccc31)OC(N)=C(C#N)C2c1cccc(Cl)c1Cl (stereo not given) | 1 | 14 | 13* | 3 | -24
Cc1cc(C)nc(NC(=NCCc2c[nH]c3ccccc23)NC(=O)c2ccco2)n1 | 1 | -22 | -2 | 26 | 0
COc1cc(/C=C2/C(=O)NN(c3cccc(C)c3)C2=O)cc([N+](=O)[O-])c1O | / | -1 | -6 | 5 | 3
O=C(C[n+]1ccc(C=NO)cc1)N(Cc1ccccc1)Cc1ccccc1 | 2 | / | / | / | /
COc1cc(C=NNC(=O)c2ccncc2)ccc1OCC(=O)Nc1cccc([N+](=O)[O-])c1 | 1 | / | / | / | /
C(=NN=Cc1ccccc1)c1ccccc1 | 6 | / | / | / | /
O=C(Cn1cc([N+](=O)[O-])cn1)NCCc1nc2ccccc2[nH]1 | 0 | -11 | -1 | -11 | -1
N#Cc1c(Sc2ncc(C(F)(F)F)cc2Cl)nsc1CC=NOCc1ccccc1Br | 1 | / | / | / | /
Cc1ccccc1NC(=S)C1=C(O)c2sccc2N(C)S1(=O)=O | 23* | -12 | -5 | -7 | -78
O=C(Nc1ccc(NC(=O)c2cccs2)cc1)c1cccs1 | -22 | 6 | 22* | 7 | 0
O=C(Nc1ccc(S(=O)(=O)N2CCOCC2)cc1)c1ccc(Cl)cc1 | 4 | 0 | 22* | -8 | 2
O=C(NN=Cc1cc2c(cc1Cl)OCO2)c1ccccn1 | -8 | / | / | / | /
Nc1[nH]n(-c2ccccc2)c(=O)c1N=Nc1ccc2c(c1)OCCO2 | 6 | -8 | 6 | -8 | 1
SMILES | UCH37 DUB inh | ATG4B inh | NR3A LBD binder | NadD block | SENP1 inh
Fc1ccccc1N1CCN(Cc2nc(-c3ccc(Cl)cc3Cl)no2)CC1 | 0 | 6 | 20* | 0 | 4
Cc1nn(-c2ccccc2)c(N2CCCC2)c1/C=N/Nc1ccc(S(N)(=O)=O)cc1[N+](=O)[O-] | / | -4 | -10 | 22 | 4
CC1CCN(Cc2c(C(=O)NN=Cc3ccc(C(F)(F)F)cc3)nnn2-c2nonc2N)CC1 | 1 | / | / | / | /
Nc1ccccc1Nc1ccccc1 | 7 | 2 | -1 | 3 | 49*
O=C(N/N=C/c1cccc(NC(=O)c2ccc(Cl)cc2)c1)c1ccc(O)cc1 | / | -2 | 29* | 2 | 2
Cc1cccc(OCC(=O)Nc2ccc3oc(=O)ccc3c2)c1C | -12 | -13 | 14* | -3 | -3
Cn1c(=O)c2c(nc(N3CCc4ccccc4C3)n2Cc2ccc(Br)cc2)n(C)c1=O | 2 | -12 | 11* | 1 | 0
CCC(=O)Nc1cccc(-c2cn3cccc(C)c3n2)c1 | -9 | 3 | 15* | 1 | -1
CSc1ccc(C=NNC(=O)CC(=O)NC(C)C)cc1 | -11 | / | / | / | /
CCc1cc(C(=O)N=Nc2c(O)[nH]c3c(Br)cc(Br)cc23)c2ccccc2n1 | 0 | 0 | 7 | 54* | 5
O=C(COc1ccccc1C(=O)NN=Cc1ccc(O)c(O)c1)NN=Cc1ccc(O)c(O)c1 | 2 | / | / | / | /
COc1cccc(NC(=O)Nc2ccc3nsnc3c2)c1 | -23 | -10 | 37* | -10 | 2

Screens from PubChem.
